M5 PAM: CHRM5 positive allosteric modulation; CHO-K1 hM5, Fluo-8 calcium, ACh EC20 PAM; 0% = ACh EC20, 100% = ACh EC100; activation, % at 3 µM; actives 0.3% (n = 360,000);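 active = activation above the run cutoff, the mean activation of all test compounds plus 3 SD, cut at about 18% in these data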
Target sequence (P08912 whole entry, looked up): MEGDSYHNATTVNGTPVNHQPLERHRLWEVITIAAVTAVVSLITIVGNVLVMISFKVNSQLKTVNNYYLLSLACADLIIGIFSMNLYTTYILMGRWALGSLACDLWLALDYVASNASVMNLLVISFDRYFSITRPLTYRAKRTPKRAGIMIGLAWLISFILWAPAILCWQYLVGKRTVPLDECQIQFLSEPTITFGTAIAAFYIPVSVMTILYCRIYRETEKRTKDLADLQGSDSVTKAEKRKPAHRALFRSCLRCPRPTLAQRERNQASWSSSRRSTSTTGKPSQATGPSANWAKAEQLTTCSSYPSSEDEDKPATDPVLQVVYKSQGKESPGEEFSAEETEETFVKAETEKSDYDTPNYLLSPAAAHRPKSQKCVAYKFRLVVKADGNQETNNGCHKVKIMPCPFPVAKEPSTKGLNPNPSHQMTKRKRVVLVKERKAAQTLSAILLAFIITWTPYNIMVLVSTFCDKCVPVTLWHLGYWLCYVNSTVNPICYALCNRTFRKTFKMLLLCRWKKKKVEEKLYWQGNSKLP
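System: CHO-K1 cell line with stable human muscarinic M5 receptor expression | Also added: EC20 acetylcholine as agonist stimulus | Compound: One concentration, 3 µM final (nominal) | Timing: Fluo-8 loading 80 min at 37 °C plus 30 min room temperature | Measured by: Fluo-8 calcium dye fluorescence, kinetic read | Read-out basis: % activation, ACh-normalized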
M5 ag: CHRM5 agonism in calcium assay; CHO-K1 hM5 cells, Fluo-8 calcium fluorescence; 0% DMSO wells, 100% maximal acetylcholine response; activation, % at 3 µM; actives 0.19% (n = 360,000); AID 624037;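 active = activation above the run's mean over test compounds plus 3 SD, cut at about 23% in these data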;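 also: signal is peak over basal fluorescence ratio across the kinetic read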
CHRM4 antagonist: CHRM4 antagonism in calcium assay; CHO-hM4 cells, ACh EC80, Fluo-8 calcium fluorescence; P08173; AID 624125; actives 0.73% (n = 360,000); inhibition, % at 3 µM;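 active = inhibition above its plate's cutoff, the mean inhibition of sample wells plus 3 SD, cut at about 27% in these data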;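 also: 0% = acetylcholine EC80 with DMSO and 100% = DMSO without agonist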
M4 ag: agonists of human muscarinic M4 receptor (CHRM4). activation, % at 3 µM. CHO-K1 hM4/Gqi5, Fluo-8 calcium fluorescence; vehicle 0%, full acetylcholine response 100%. AID 624127. actives 0.14% (n = 360,000). P08173;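 active = activation above the run mean over all test wells plus 3 SD, cut at about 32% in these data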;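 also: peak over basal fluorescence ratio per well then scaled between controls; 0% = DMSO wells and 100% = acetylcholine at EC100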
CHRM5 antagonist: blocks acetylcholine activation of human M5 receptor; P08912; CHO-hM5 cells, Fluo-8 calcium fluorescence, ACh EC80; inhibition, % at 3 µM; actives 0.59% (n = 360,000);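 active = inhibition above a per-plate cutoff, the mean of that plate's test compounds plus 3 SD, cut at about 27% in these data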;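 also: 0% = acetylcholine EC80 with DMSO and 100% = DMSO without agonist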
M4 PAM: potentiates acetylcholine response at human M4 receptor. P08173. CHO-K1 hM4/Gqi5, Fluo-8 calcium fluorescence, ACh EC20; 0% = ACh EC20, 100% = maximal ACh. activation, % at 3 µM. actives 0.4% (n = 360,000);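 active = activation above its plate's cutoff, the mean activation of sample wells plus 3 SD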
The depositor's hits bear a star. The list is not random: actives were taken first. Their share in the collection is about 1.9%.

SMILES	M5 PAM	M5 ag	CHRM4 antagonist	M4 ag	CHRM5 antagonist	M4 PAM
N#CCCn1nc(-c2ccccc2)cc1Nc1ccccc1NC(=O)c1cccs1	22*	-2	-9	6	-14	-6
CSc1ncc(CN2CCN(C3CCCC3)C(CCO)C2)cn1 (stereo unspecified)	1	-10	42*	0	3	-41
NN=C1c2ccccc2C(=O)C1C(=O)C(c1ccccc1)c1ccccc1 (stereo unspecified)	-24	56*	22	13	38*	-8
Cc1nc(N)c(C#N)c(-c2cccnc2)c1C	26*	-4	-16	0	-16	5
O=C(CN1C(=O)COc2ccccc21)NCc1ccc(C(=O)O)cc1	-5	3	28*	2	3	10
COc1cccc(OCC(O)CN2CCN(C(c3ccccc3)c3ccccc3)CC2)c1 (stereo unspecified)	-28	-16	-5	2	3	-12
CC1(c2ccc(OC(F)F)cc2)NC(=O)N(CC(=O)NC2CCCCC2)C1=O (stereo unspecified)	-7	5	-8	7	8	17
CC(=O)Nc1ccc(-n2nnnc2SCC(=O)Nc2cccc(NC(=O)c3ccco3)c2)cc1	3	-1	26*	2	-6	4
CC(C)c1ccc(-n2c(-c3ccccc3)c[n+]3c2CCc2ccccc2-3)cc1	-14	-8	29*	8	29*	-20
CC(OC(=O)Cc1n[nH]c(=O)c2ccccc12)C(=O)Nc1cc(Cl)cc(Cl)c1 (stereo unspecified)	-6	2	0	0	0	-4
COc1ccc(NC(=O)CCc2nnc3ccc(NCc4ccco4)nn23)cc1	28*	1	16	18	14	39*
CCn1c(C)nc2cc(C(=O)OC(C(F)(F)C(F)F)C(F)(F)C(F)F)ccc21	-15	5	25	15	39*	-22
CN(Cc1ccccc1O)CC1CCCN(CCc2ccc(Cl)cc2)C1 (stereo unspecified)	-28	-22	37*	3	6	-14
CCn1c(=O)n(CCc2ccccc2)c(=O)c2c3c(sc21)CCCC3	-1	-2	-2	-1	1	3
COC(=O)c1ccc2c(c1)sc(=NC(=O)CCS(=O)(=O)c1ccccc1)n2C	2	4	-6	8	-10	18*
CC1CCCCN1C(=O)CN1C(=O)NC2(CCCCC2C)C1=O (stereo unspecified)	2	-1	5	0	17	-4
OC(CCN1CCCCC1)(c1ccccc1)C1C[C@@H]2C=C[C@H]1C2 (stereo partly specified)	-18	-1	99*	1	98*	-17
O=C1c2cccc3c(N4CCCCC4)ccc(c23)C(=O)N1c1ccc(O)cc1	-9	21	4	11	18	1
O=C(NCc1ccccn1)c1cccc(S(=O)(=O)Nc2ccccc2Cl)c1	-6	5	0	3	6	-3
O=C1c2ccccc2C(c2nnnn2-c2ccc3c(c2)OCCO3)N1CCCn1ccnc1 (stereo unspecified)	9	-2	-21	1	-3	-1
COc1cccc(CNC(=O)CCC2CCCN(C3CCOCC3)C2)c1 (stereo unspecified)	-6	-5	8	0	15	3
COc1ccccc1OCC(=O)Nc1ccc(CSc2ccccc2)cc1C	49*	12	1	0	0	7
CN1CCN(CCn2c(=S)[nH]c3ccccc3c2=O)CC1	-18	-6	-3	2	33*	-6
Cc1nc2ccccc2c(=O)n1/N=C/c1ccc(F)cc1	5	-3	-4	2	-1	5
CCOc1ccc(CNc2nc3ccccc3n2C)cc1	21*	-2	-14	2	-12	1
SMILES	M5 PAM	M5 ag	CHRM4 antagonist	M4 ag	CHRM5 antagonist	M4 PAM
COc1ccc(S(=O)(=O)N2CC3CCCN3c3ccc(C(F)(F)F)cc32)cc1 (stereo unspecified)	-6	-2	30*	0	1	-15
Clc1ccc(OCc2nc(-c3ccccn3)no2)c(Br)c1	-9	-1	-12	0	1	-8
COc1ccccc1CNC(=O)Cn1cccc1C(=O)c1ccccc1C	0	-5	-22	5	8	-1
CCCNC(=O)c1cccc(COc2ccccc2OC)c1	-2	-2	-5	2	-1	-4
CC1(C)N=C(N)N=C(N)N1c1ccc(OCC(=O)N2CCOCC2)c(Cl)c1	-1	-2	-13	0	1	7
COC(=O)C1C2C=CC3(CN(Cc4cccs4)C(=O)C13)O2 (stereo unspecified)	21*	2	5	1	-12	14
O=C(Cn1cc(COc2ccc3ccccc3c2)nn1)NS(=O)(=O)c1cccc(OC(F)F)c1	0	-1	-8	0	2	5
CCOC(=O)C1CCCN(C(=S)Nc2ccc(S(=O)(=O)N3CCOCC3)cc2)C1 (stereo unspecified)	-14	42*	0	6	9	-4
O=C1NC(=O)C(c2ccccc2)(c2ccccn2)N1 (stereo unspecified)	-1	2	-3	1	11	4
O=C(OCCN1C(=O)c2ccccc2C1=O)c1ccccc1	-2	-2	7	2	3	-1
CC1CCN(CCOc2ccc(C(=O)c3ccccc3)cc2)CC1	-4	-20	43*	1	7	-17
Cc1cccc(-c2cnc(C(O)c3ccc(Cl)cc3C)[nH]2)c1 (stereo unspecified)	-4	0	-12	3	9	-1
CC1CCN(CCCOc2ccc(OCc3ccccc3)cc2)CC1	-21	-12	23	7	8	-18
CC(=O)Nc1ccc(NC(=O)C(C)OC(=O)/C(C#N)=C/c2ccc(N(C)C)cc2)cc1 (stereo unspecified)	-17	16	1	7	61*	-4
Cc1cc(/C=C2\SC(=S)N(Cc3ccco3)C2=O)c(C)n1-c1cccnc1	2	10	6	4	-2	-2
Cc1ccc(S(=O)(=O)N2CCOCC2)cc1NC(=O)COc1cccc(Oc2ccccc2)c1	-24	1	7	15	8	-6
CCC(C)Sc1ccc(-c2nc3ccc(C)cn3c2NCc2ccccc2)cc1OC (stereo unspecified)	-38	-7	44*	10	24	-5
CCS(=O)(=O)N1CCN(C(=O)c2ccco2)CC1	1	2	-1	2	-4	3
CC(C)(C)OC(=O)NCc1ccc(CNC(=O)c2[nH]cnc2C(=O)NCC(=O)OCc2ccccc2)cc1	-36	11	38*	30	4	-14
c1ccc(C(CN2CCOCC2)c2ccccc2)cc1	-4	-8	7	-2	99*	-6
